In brackets after ≈: the same amount, converted by molar mass.
Legend:
Format in all cases: functional
[1] = tested on: Human alphaherpesvirus 2; assay: Antiviral activity against herpes simplex virus(2) strain MS expressed as virus rating
Method in brief: (§1)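 Inhibition of virus-induced cytopathogenic effect (CPE) in primary rabbit kidney cell cultures challenged with HSV-1 strain 377 or HSV-2 strain MS. HSV-2 testing followed the same procedure. Activity was scored as a virus rating (VR).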

[2] = tested on: Human alphaherpesvirus 1; assay: Antiviral activity against herpes simplex virus(1) strain 377.; method in brief: as §1
[3] = tested on: Human alphaherpesvirus 1; assay: Minimum inhibitory concentration (MIC50) in Herpes simplex virus type-1 (HSV-1) using 377 strain.
Method in brief: (§2)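 Inhibition of virus-induced CPE in primary rabbit kidney cell cultures infected with HSV-1 strain 377 or HSV-2 strain MS. Potency was taken as the minimum inhibitory concentration (MIC50), in μg/mL, alongside the virus rating.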

[4] = tested on: Human alphaherpesvirus 2; assay: Minimum inhibitory concentration (MIC50) in Herpes simplex virus type-2 (HSV-2) using MS strain.; method in brief: as §2
[5] = tested on: Human alphaherpesvirus 2; assay: Antiviral activity against herpes simplex virus(2) strain MS expressed as virus rating. Experiment 1; method in brief: as §1
[6] = tested on: Human alphaherpesvirus 2; assay: Antiviral activity against herpes simplex virus(2) strain MS expressed as virus rating. Experiment 2; method in brief: as §1
[7] = tested on: Human alphaherpesvirus 1; assay: Minimum inhibitory concentration (MIC50) in Herpes simplex virus type-1 (HSV-1) using 377 strain. Experiment 3; method in brief: as §2
[8] = tested on: Human alphaherpesvirus 1; assay: Antiviral activity against herpes simplex virus(1) strain 377, expressed as virus rating. Experiment 1; method in brief: as §1
[9] = tested on: Human alphaherpesvirus 1; assay: Antiviral activity against herpes simplex virus(1) strain 377, expressed as virus rating. Experiment 2; method in brief: as §1
[10] = tested on: Human alphaherpesvirus 1; assay: Antiviral activity against herpes simplex virus(1) strain 377, expressed as virus rating. Experiment 3; method in brief: as §1
[11] = tested on: Human alphaherpesvirus 1; assay: Antiviral activity against herpes simplex virus(1) strain 377, expressed as virus rating. Experiment 4; method in brief: as §1
[12] = tested on: Human alphaherpesvirus 1; assay: Minimum inhibitory concentration (MIC50) in Herpes simplex virus type-1 (HSV-1) using 377 strain. Experiment 1; method in brief: as §2
[13] = tested on: Human alphaherpesvirus 1; assay: Minimum inhibitory concentration (MIC50) in Herpes simplex virus type-1 (HSV-1) using 377 strain. Experiment 2; method in brief: as §2
[14] = tested on: Human alphaherpesvirus 2; assay: Minimum inhibitory concentration (MIC50) in Herpes simplex virus type-2 (HSV-2) using MS strain. Experiment 1; method in brief: as §2
[15] = tested on: Human alphaherpesvirus 2; assay: Minimum inhibitory concentration (MIC50) in Herpes simplex virus type-2 (HSV-2) using MS strain. Experiment 2; method in brief: as §2
[16] = tested on: Human alphaherpesvirus 1; assay: Minimum inhibitory concentration (MIC50) in Herpes simplex virus type-1 (HSV-1) using 377 strain. Experiment 4; method in brief: as §2
[17] = tested on: Human alphaherpesvirus 2; assay: Antiviral activity against herpes simplex virus(2) strain MS expressed as virus rating.; method in brief: as §1
[18] = tested on: Human alphaherpesvirus 1; assay: Antiviral activity against herpes simplex virus(1) strain 377, expressed as virus rating; method in brief: as §1
[19] = tested on: Human alphaherpesvirus 1; assay: Minimum inhibitory concentration (MIC50) in Herpes simplex virus type-1 (HSV-1) using 377 strain at 0.9 virus rating. Experiment 2; method in brief: as §2
[20] = tested on: Human alphaherpesvirus 1; assay: Minimum inhibitory concentration (MIC50) in Herpes simplex virus type-1 (HSV-1) using 377 strain. Experiment 2.; method in brief: as §2
[21] = tested on: Human alphaherpesvirus 2; assay: Minimum inhibitory concentration (MIC50) in Herpes simplex virus type-2(HSV-2) using MS strain.; method in brief: as §2
[22] = tested on: Human alphaherpesvirus 1; assay: Minimum inhibitory concentration (MIC50) in Herpes simplex virus type-1(HSV-1) using 377 strain.; method in brief: as §2

`Cc1cn([C@@H]2C[C@H](CO)[C@@H](O)C2)c(=O)[nH]c1=O` showed a Virus rating [1] of 3.2, a Virus rating [2] of 5.4 and an MIC50 [3] of 0.8 mg/L (≈ 3.33 µM). It also gave an MIC50 [4] of 7 mg/L (≈ 29.1 µM).
`O=c1ccn(C2CC(CO)CC2O)c(=O)[nH]1` (stereo not given) was tested, and the Virus rating [2] was 0.
`Cc1cn(C2CC(CO)C(O)C2O)c(=O)[nH]c1=O` (stereo not given) showed a Virus rating [2] of 0.
In the case of `O=c1[nH]c(=O)n([C@@H]2C[C@H](CO)[C@@H](O)C2)cc1I`, the Virus rating [5] is reported as 2.9, the Virus rating [6] is reported as 3.4 and the MIC50 [7] is reported as 0.1 mg/L (≈ 0.284 µM). The Virus rating [8] was 6.5, the Virus rating [9] was 7.1 and the Virus rating [10] was 7.9. It also gave a Virus rating [11] of 7.4, an MIC50 [12] of 0.4 mg/L (≈ 1.14 µM) and an MIC50 [13] of 0.3 mg/L (≈ 0.852 µM). The MIC50 [14] was 32 mg/L (≈ 90.9 µM), the MIC50 [15] was 20 mg/L (≈ 56.8 µM) and the MIC50 [16] was 0.4 mg/L (≈ 1.14 µM).
Work on `O=c1[nH]c(=O)n([C@H]2C[C@H](O)[C@@H](CO)O2)cc1F` [FLOXURIDINE] yielded a Virus rating [1] of 0 and a Virus rating [2] of 0.
Work on `Cc1cn(C2CC(CO)CC2O)c(=O)[nH]c1=O` (stereo not given) yielded a Virus rating [2] of 0.4.
Work on `CNc1cn(C2CC(O)C(CO)C2)c(=O)[nH]c1=O` (stereo not given) yielded a Virus rating [17] of 1.2, an MIC50 [7] of 25 mg/L (≈ 97.9 µM) and a Virus rating [8] of 4.2. The Virus rating [9] was 3.9, the Virus rating [10] was 4.5 and the MIC50 [12] was 10 mg/L (≈ 39.2 µM). It also gave an MIC50 [13] of 15 mg/L (≈ 58.8 µM) and an MIC50 [4] of 229 mg/L (≈ 897 µM).
`O=c1[nH]c(=O)n(C2CC(CO)CC2O)cc1F` (stereo not given) gave a Virus rating [2] of 0.
`CCCCNc1cn(C2CC(O)C(CO)C2)c(=O)[nH]c1=O` (stereo not given) showed a Virus rating [17] of 0.7, a Virus rating [2] of 2 and an MIC50 [3] of 290 mg/L (≈ 975 µM). For the same molecule, the MIC50 [4] was 1000 mg/L (≈ 3360 µM).
For `O=c1[nH]c(=O)n(C2CC(CO)C(O)C2O)cc1F` (stereo not given), the Virus rating [2] was 0.
Work on `Nc1cn(C2CC(O)C(CO)C2)c(=O)[nH]c1=O` (stereo not given) yielded a Virus rating [18] of 0.1.
With `Nc1cn(C2CC(CO)C(O)C2O)c(=O)[nH]c1=O` (stereo not given) the Virus rating [2] was 0.
`CC(=O)OCC1CC(n2cc(Br)c(=O)[nH]c2=O)CC1OC(C)=O` (stereo not given) was tested, and the Virus rating [8] was 1.3, the Virus rating [9] was 0.9 and the MIC50 [19] was 100 mg/L (≈ 257 µM). The MIC50 [12] was 92 mg/L (≈ 236 µM).
`CC(=O)OCC1CC(n2cc(I)c(=O)[nH]c2=O)CC1OC(C)=O` (stereo not given) was tested, and the MIC50 [20] was 25 mg/L (≈ 57.3 µM), the Virus rating [8] was 2.4 and the Virus rating [9] was 1.6. It also gave an MIC50 [12] of 10 mg/L (≈ 22.9 µM).
For `O=c1[nH]c(=O)n(C2CC(CO)C(O)C2O)cc1I` (stereo not given), the Virus rating [2] was 0.
`O=c1[nH]c(=O)n(C2CC(O)C(CO)C2)cc1Br` (stereo not given) was tested, and the Virus rating [1] was 1.5, the Virus rating [2] was 6.2 and the MIC50 [21] was 32 mg/L (≈ 105 µM). The MIC50 [22] was 0.3 mg/L (≈ 0.983 µM).
Work on `CNc1cn(C2CC(CO)C(O)C2O)c(=O)[nH]c1=O` (stereo not given) yielded a Virus rating [2] of 0.
Molecule `O=c1[nH]c(=O)n(C2CC(CO)CC2O)cc1Br` (stereo not given) has a Virus rating [2] of 0.
`Nc1ncnc2c1ncn2[C@@H]1O[C@H](CO)[C@@H](O)[C@@H]1O` [VIDARABINE] gave a Virus rating [1] of 2.3, a Virus rating [18] of 2.7 and an MIC50 [3] of 9.8 mg/L (≈ 36.7 µM). The MIC50 [4] was 20.1 mg/L (≈ 75.2 µM).
With `O=c1[nH]c(=O)n(C2CC(CO)C(O)C2O)cc1CO` (stereo not given) the Virus rating [1] was 0 and the Virus rating [18] was 0.3.
Molecule `Nc1cn(C2CC(CO)CC2O)c(=O)[nH]c1=O` (stereo not given) has a Virus rating [2] of 0.
Work on `CN(C)c1cn(C2CC(O)C(CO)C2)c(=O)[nH]c1=O` (stereo not given) yielded a Virus rating [2] of 0.
In the case of `O=c1[nH]c(=O)n([C@H]2C[C@H](O)[C@@H](CO)O2)cc1I` [IDOXURIDINE], the Virus rating [1] is reported as 5, the Virus rating [18] is reported as 7.4 and the MIC50 [3] is reported as 0.3 mg/L (≈ 0.847 µM). It also gave an MIC50 [4] of 1 mg/L (≈ 2.82 µM).
`CC(=O)OCC1CC(OC(C)=O)C(n2cc(Br)c(=O)[nH]c2=O)C1` (stereo not given) was tested, and the Virus rating [18] was 0.
With `O=c1[nH]c(=O)n(C2CC(CO)C(O)C2O)cc1Br` (stereo not given) the Virus rating [2] was 0.
`O=c1ccn(C2CC(O)C(CO)C2)c(=O)[nH]1` (stereo not given) showed a Virus rating [18] of 0.
`O=c1ccn(C2CC(CO)C(O)C2O)c(=O)[nH]1` (stereo not given) showed a Virus rating [2] of 0.
Molecule `O=c1[nH]c(=O)n(C2CC(CO)CC2O)cc1I` (stereo not given) has a Virus rating [2] of 0.
`CNc1cn(C2CC(CO)CC2O)c(=O)[nH]c1=O` (stereo not given) gave a Virus rating [2] of 0.

Source: ChEMBL document CHEMBL1122431, “Carbocyclic analogues of 5-substituted uracil nucleosides: synthesis and antiviral activity” (1983)
